Reference: PubChem BioAssay AID2648 (Johns Hopkins Ion Channel Center, 2010)
The whole screen tested about 310,000 compounds, of which about 1,100 (0.35%) were called active.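 How the source made its calls: active means fluorescence ratio B-score, a plate-corrected score, at least three library SD, with initial intensity B-score within 5 SD; inactive means the rest.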 The list comes from a sample in which actives are over-represented; it also holds similar structures and randomly drawn compounds.

biological target: Potassium voltage-gated channel subfamily KQT member 1 (Homo sapiens) (UniProt P51787); assay: human KCNQ1 current enhancers – cell-based, thallium flux, high-throughput, primary screen (AID 2648); settings: CHO-K1 KCNQ1, thallium flux FluxOR fluorescence, at 10 µM; active compounds read high
In short: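 System: CHO-K1 cells stably expressing KCNQ1 / Medium: assay buffer for compound exposure, DMSO matched across wells / Reagent: thallium- and potassium-containing depolarizing buffer / Compound: one concentration, matched DMSO / Incubation: 20 min compound pretreatment at room temperature / Measured by: kinetic FluxOR fluorescence, 10 s baseline plus 110 s post-stimulus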

Chain of Potassium voltage-gated channel subfamily KQT member 1 (Homo sapiens) (P51787 whole entry, looked up): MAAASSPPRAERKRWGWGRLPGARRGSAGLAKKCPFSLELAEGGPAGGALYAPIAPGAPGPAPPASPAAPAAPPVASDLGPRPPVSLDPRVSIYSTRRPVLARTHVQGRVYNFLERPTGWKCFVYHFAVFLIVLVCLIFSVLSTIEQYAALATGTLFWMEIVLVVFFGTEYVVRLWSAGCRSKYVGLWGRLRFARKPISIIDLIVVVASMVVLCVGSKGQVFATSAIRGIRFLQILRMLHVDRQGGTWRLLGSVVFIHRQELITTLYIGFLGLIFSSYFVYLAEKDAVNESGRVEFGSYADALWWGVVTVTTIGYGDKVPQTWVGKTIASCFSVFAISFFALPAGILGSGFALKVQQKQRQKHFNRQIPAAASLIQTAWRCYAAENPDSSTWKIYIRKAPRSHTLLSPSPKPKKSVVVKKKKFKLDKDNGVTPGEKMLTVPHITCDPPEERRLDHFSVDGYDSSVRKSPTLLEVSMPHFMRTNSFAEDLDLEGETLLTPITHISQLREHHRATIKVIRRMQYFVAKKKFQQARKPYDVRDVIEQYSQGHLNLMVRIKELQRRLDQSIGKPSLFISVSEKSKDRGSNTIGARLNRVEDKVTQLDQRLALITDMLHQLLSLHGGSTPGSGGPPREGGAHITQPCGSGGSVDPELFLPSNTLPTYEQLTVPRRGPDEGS

Row | SMILES | B-score
1 | OC(CNC1CCCC1)COc1ccc(F)cc1 (centres undefined) | inactive
2 | Cc1cccc(C(=O)Nc2ccc(C(=O)/C=C/c3cccs3)cc2)c1 | inactive
3 | Cc1ccc(-n2c(C)cc(/C=N\NC(=O)CC(=O)NC(C)C)c2C)cc1 | inactive
4 | Cc1cccc(-n2c(C)cc(/C=N\NC(=O)c3cccs3)c2C)c1 | inactive
5 | O=C(Nc1cccc(Cl)c1)Nc1nnc(-c2ccccc2)o1 | inactive
6 | COC(=O)C1=C(C(=O)OC)[C@@H]2N(C)c3ccccc3[C@@]23C[C@@H](C(=O)OC)N(C(=O)c2ccco2)C3=N1 | inactive
7 | CCn1c(O)c(N=NC2=NC(=O)CS2)c2cc(C)ccc21 | 11 (active)
8 | Cc1c(C(=O)NC(C)C2CC3CCC2C3)cccc1[N+](=O)[O-] (centres undefined) | inactive
9 | CC(Oc1cccc(Cl)c1)C(=O)Nc1ccc(S(=O)(=O)Nc2ncccn2)cc1 (centres undefined) | inactive
10 | S=C(NCC1COc2ccccc2O1)Nc1ccc(Br)cc1 (centres undefined) | inactive
11 | c1ccc(NCc2cccc3ccccc23)nc1 | inactive
12 | Oc1c(Cl)cc(Cl)cc1/C=N/c1ncn[nH]1 | 9 (active)
13 | Cc1c(N=Nc2ccc(N(C)C)cc2)c(=O)n(-c2ccccc2)n1C | inactive
14 | C=CCn1c(Cn2nnc3ccccc32)nnc1SCC(=O)N/N=C/c1cc(Br)cc(OC)c1O | inactive
15 | O=C(NC1CCCCC1)c1ccc(-c2ccc(Cl)cc2)o1 | inactive
16 | CN(Cc1cccs1)C(=O)Cc1c[nH]c2ccccc12 | inactive
17 | CCOC(=O)c1sc(=S)n2c1[nH]c(=O)c1ccc(C(=O)OC)cc12 | 59 (active)
18 | COC(=O)c1ccccc1NC(=O)C1CCN(S(=O)(=O)c2cc(OC)ccc2OC)CC1 | inactive
19 | CN(C)CCCn1c(=O)n(Cc2ccccc2)c(=O)c2c3c(sc21)CCCCC3 | inactive
20 | O=C(NC(=S)NC1CCCCC1)c1ccc(Cl)cc1 | 9 (active)

Row | SMILES | B-score
21 | O=C(c1ccc(F)cc1)c1cn(Cc2ccc(F)cc2)c2cc3c(cc2c1=O)OCCO3 | inactive
22 | CCc1nccn1CCC(=O)N1CCCC(N2CCN(c3ccccc3F)CC2)C1 (centres undefined) | inactive
23 | O=S(=O)(ON(c1ccccc1)S(=O)(=O)c1ccccc1)c1ccccc1 | inactive
24 | O=C(CSc1nncn1-c1cccnc1)N1CCOCC1 | inactive
25 | CS(=O)(=O)c1sc(C(=O)NC(=S)Nc2ccc(OC(F)(F)F)cc2)c2c1C=CCC2 | 11 (active)
26 | Cn1nnnc1-c1cc(Cl)cc(Cl)c1 | inactive
27 | CN(C(=O)c1c(Cl)cnn1C)C12CC3CC(CC(C3)C1)C2 | inactive
28 | O=C(Nc1cccn(Cc2ccccc2Cl)c1=O)NC1CCCCC1 | inactive
29 | CCCC(=O)n1nc(-c2ccccc2)nc1N | 20 (active)
30 | Cc1cccn2cc(-c3cccc(S(=O)(=O)N4CCCCC4)c3)nc12 | inactive
31 | O=C1NC(c2cccc(Cl)c2)Nc2ccccc21 (centres undefined) | inactive
32 | Cc1ccc2sc(N(CCN(C)C)C(=O)/C=C/c3cccs3)nc2c1C | inactive
33 | CCCCC(=O)Nc1ccc2c(c1)C(=O)NC2=O | inactive
34 | O=c1c2ccccc2[nH]c(=S)n1CCN1CCC(=C(c2ccc(F)cc2)c2ccc(F)cc2)CC1 | inactive
35 | Nc1ncnc(Nc2cccc(Cl)c2Cl)n1 | inactive
36 | CCOC(=O)c1c(C)nn(-c2ncccc2NC(=O)CCC(=O)O)c1C | inactive
37 | COc1ccc(/C=C2/S/C(=N/N=C3\CC4CCC3(C)C4(C)C)NC2=O)cc1 (centres undefined) | 23 (active)
38 | Cc1cccc(-c2nc3ccccc3c(=O)n2NC(=O)Cc2ccc(Cl)cc2)c1 | inactive
39 | CC(C)Cc1nc(Nc2ccc(S(=O)(=O)N3CCCC3)cc2)c2nnn(Cc3ccccc3)c2n1 | inactive
40 | CCCCNC(=O)c1ccc(-n2c(=S)[nH]c3ccccc3c2=O)cc1 | inactive

Row | SMILES | B-score
41 | CCOC(=O)c1ccc(Nc2cc3ccccc3c(=O)[nH]2)cc1 | inactive
42 | O=C(Oc1ccc(Br)cc1)c1cccnc1 | inactive
43 | COCC(=O)N1CCc2ccc(NC(=O)c3ccccc3Cl)cc2C1 | inactive
44 | CC(Oc1ccc2ccccc2c1)C(=O)NNC(=S)NC(=O)c1ccco1 (centres undefined) | 38 (active)
45 | FC(F)(F)Oc1ccc(NC(=S)NCc2ccccc2)cc1 | inactive
46 | CC(OC(=O)C1CC(=O)N(Cc2ccccc2)C1)C(=O)Nc1ccccc1[N+](=O)[O-] (centres undefined) | inactive
47 | c1ccc2c(c1)OCC(CNc1ncnc3nc[nH]c13)O2 (centres undefined) | 8 (active)
48 | Cc1sc2ncnc(N3CCC(C(=O)Nc4nc5ccc(Cl)cc5s4)CC3)c2c1C | inactive
49 | O=C(Nc1nnc(-c2ccc(Cl)cc2)o1)c1ccccc1Br | 8 (active)
50 | O=C(c1cccs1)n1nc(NCc2ccccc2)nc1NCc1ccccc1 | inactive
51 | CCOC(=O)c1c(NC(=S)Nc2ccccc2)sc2c1CCN(C)C2 | inactive
52 | COCCNC(=O)CSc1nc2sccc2c(=O)n1-c1ccccc1 | inactive
53 | Cc1ccc(C(=O)NNC(=O)C(C)Oc2ccc3ccccc3c2)o1 (centres undefined) | inactive
54 | CCCc1ccc(OCCNC(=O)c2ccco2)cc1 | inactive
55 | CCOC(=O)c1c(NC(=O)C2(C)Cc3ccccc3C(=O)O2)sc2c1CCCC2 (centres undefined) | inactive
56 | CN(CC(=O)Nc1ccccc1C(F)(F)F)C(=O)Cc1ccccc1F | inactive
57 | CSc1ncccc1C(=O)Nc1ccc(C)cn1 | inactive
58 | COc1cccc(NC(=S)NC(=O)c2c(Cl)c(C)nn2C)c1 | 8 (active)
59 | COc1cc(Br)cc(/C=N/c2ncn[nH]2)c1O | 12 (active)
